# Data: ChEMBL document CHEMBL1165972, “Selective angiotensin II AT(2) receptor agonists with reduced CYP 450 inhibition” (Bioorg Med Chem, 2010)
# The source made the active and inactive calls. The calls are words filed in the database; no cut-off is given here.
# How the values were obtained:
# CYP2B6 = biological target: T1, CYP2B6 (Homo sapiens, UniProt P20813); experiment: Inhibition of human recombinant CYP2B6 at 10 uM by spectrofluorimetry; assay type: ADME
# T1 sequence (P20813 whole entry): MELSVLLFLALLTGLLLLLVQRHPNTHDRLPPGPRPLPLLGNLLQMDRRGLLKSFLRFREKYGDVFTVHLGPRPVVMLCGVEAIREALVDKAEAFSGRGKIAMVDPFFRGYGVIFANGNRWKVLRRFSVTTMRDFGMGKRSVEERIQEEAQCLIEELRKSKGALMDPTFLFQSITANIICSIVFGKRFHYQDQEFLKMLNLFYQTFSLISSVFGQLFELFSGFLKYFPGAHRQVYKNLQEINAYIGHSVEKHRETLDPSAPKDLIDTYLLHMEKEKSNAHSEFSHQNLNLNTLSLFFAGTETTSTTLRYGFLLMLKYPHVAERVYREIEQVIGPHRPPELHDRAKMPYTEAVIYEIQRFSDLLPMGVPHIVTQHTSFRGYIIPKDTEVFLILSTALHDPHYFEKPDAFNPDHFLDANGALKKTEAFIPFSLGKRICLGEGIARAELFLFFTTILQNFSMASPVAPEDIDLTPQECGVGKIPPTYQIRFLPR
# Method in brief: (§1)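 Compounds were tested at 10 µM in duplicate in a spectrofluorometric assay, with 0.25% final methanol and 0.25% final acetonitrile. Fluorescence at t = 0 was subtracted from fluorescence after incubation. Signal was compared with solvent-vehicle controls, and percent of control activity was reported as percent inhibition.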
# [1] = Displacement of [125I]angiotensin 2 from AT1 receptor in rat liver membrane after 2 hrs by gamma counting; assay type: cell membranes
# Method in brief: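 Rat liver membranes (5 mg original tissue) were incubated with 0.03 nM [125I]Ang II and varied test-compound concentrations. Incubation was 2 h at 25 °C. Bound and free label were separated by filtration on PEI-soaked GF/B filters and bound label was gamma counted. Nonspecific binding was taken with 1 µM Ang II.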
# CYP2C9 [2] = biological target: T2, CYP2C9 (Homo sapiens, UniProt P11712); experiment: Inhibition of CYP2C9 at 10 uM; assay type: ADME; method in brief: as §1
# CYP2C19 = CYP2C19 (Homo sapiens, UniProt P33261); experiment: Inhibition of human recombinant CYP2C19 at 10 uM by spectrofluorimetry; assay type: ADME; method in brief: as §1
# CYP2C9 [3] = biological target: T2, CYP2C9; experiment: Inhibition of human recombinant CYP2C9 at 10 uM by spectrofluorimetry; assay type: ADME; method in brief: as §1
# CYP3A4 [4] = biological target: T3, CYP3A4 (Homo sapiens, UniProt P08684); experiment: Inhibition of CYP3A4 at 10 uM; assay type: ADME; method in brief: as §1
# CYP3A4 [5] = biological target: T3, CYP3A4; experiment: Inhibition of human recombinant CYP3A4 at 10 uM by spectrofluorimetry; assay type: ADME; method in brief: as §1
# CYP1A2 = biological target: T4, CYP1A2 (Homo sapiens, UniProt P05177); experiment: Inhibition of human recombinant CYP1A2 at 10 uM by spectrofluorimetry; assay type: ADME; method in brief: as §1
# T4 sequence (P05177 whole entry): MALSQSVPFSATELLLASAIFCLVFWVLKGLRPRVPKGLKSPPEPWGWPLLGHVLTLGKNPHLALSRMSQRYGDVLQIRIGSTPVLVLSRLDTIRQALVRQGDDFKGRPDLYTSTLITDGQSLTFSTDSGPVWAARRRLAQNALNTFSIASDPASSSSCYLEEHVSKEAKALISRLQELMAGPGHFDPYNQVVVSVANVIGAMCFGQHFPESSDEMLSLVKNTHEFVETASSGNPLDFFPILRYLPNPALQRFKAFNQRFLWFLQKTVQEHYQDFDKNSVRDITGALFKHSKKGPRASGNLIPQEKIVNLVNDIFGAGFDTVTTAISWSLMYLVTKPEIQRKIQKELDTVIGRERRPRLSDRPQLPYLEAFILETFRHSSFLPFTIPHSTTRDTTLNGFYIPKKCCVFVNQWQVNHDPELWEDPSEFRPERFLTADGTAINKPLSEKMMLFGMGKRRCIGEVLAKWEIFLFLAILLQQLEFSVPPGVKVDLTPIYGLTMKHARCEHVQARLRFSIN
# CYP3A5 = CYP3A5 (Homo sapiens, UniProt P20815); experiment: Inhibition of human recombinant CYP3A5 at 10 uM by spectrofluorimetry; assay type: ADME; method in brief: as §1
# CYP2E1 = CYP2E1 (Homo sapiens, UniProt P05181); experiment: Inhibition of human recombinant CYP2E1 at 10 uM by spectrofluorimetry; assay type: ADME; method in brief: as §1
# NG108-15 [6] = experiment: Agonist activity at AT2 receptor in rat/mouse hybrid NG108-15 cells assessed as induction of neurite growth at 0.1 nM after 3 days by phase contrast microscopy in presence of 1 uM AT2 receptor antagonist PD-123319; assay type: functional, cell-based
# Method in brief: (§2)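 NG108-15 cells (passage 7–30) were grown in DMEM with 10% FBS, HAT and gentamycin at 37 °C in 7% CO2. Cells were stimulated once daily for three days, starting 24 h after plating. When used, PD123,319 (1 µM) was added 30 min before agonist. After 3 days, cells were scored from phase-contrast micrographs: positive meant at least one neurite longer than the cell body, expressed as % of total cells. At least 140 cells were counted in three independent experiments.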
# NG108-15 [7] = experiment: Agonist activity at AT2 receptor in rat/mouse hybrid NG108-15 cells assessed as induction of neurite growth at 0.1 nM after 3 days by phase contrast microscopy; assay type: functional, cell-based; method in brief: as §2
# NG108-15 [8] = experiment: Cytotoxicity against rat/mouse hybrid NG108-15 cells at 1 uM; assay type: cell-based; settings: ng108-15, 1 µM
# Method in brief: (§3)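 NG108-15 cells were cultured for three days with test compound at 1 pM to 1 µM. Cell death was then judged by phase-contrast microscopy.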
# NG108-15 [9] = experiment: Agonist activity at AT2 receptor in rat/mouse hybrid NG108-15 cells assessed as induction of neurite growth at 100 nM after 3 days by phase contrast microscopy; assay type: functional, cell-based; settings: 0.1 nM, in the assay text read “at 0.1 nM” for “at 100 nM”; method in brief: as §2
# NG108-15 [10] = experiment: Cytotoxicity against rat/mouse hybrid NG108-15 cells up to 1 uM; assay type: cell-based; method in brief: as §3
# [11] = biological target: T5, Angiotensin type II receptor (Sus scrofa, UniProt Q2XUH7); experiment: Displacement of [125I]angiotensin 2 from AT2 receptor in pig uterus membrane after 1.5 hrs by gamma counting; assay type: cell membranes
# T5 sequence (Q2XUH7 whole entry): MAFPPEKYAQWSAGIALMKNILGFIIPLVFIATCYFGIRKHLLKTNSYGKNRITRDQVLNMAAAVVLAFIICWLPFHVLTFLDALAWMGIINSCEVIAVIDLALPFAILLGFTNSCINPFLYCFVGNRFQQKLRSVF
# [12] = Displacement of [125I]angiotensin 2 from rat AT1 receptor expressed in african green monkey COS7 cells after 24 hrs; assay type: cell-based; settings: cos-7
# T2 sequence (P11712 whole entry): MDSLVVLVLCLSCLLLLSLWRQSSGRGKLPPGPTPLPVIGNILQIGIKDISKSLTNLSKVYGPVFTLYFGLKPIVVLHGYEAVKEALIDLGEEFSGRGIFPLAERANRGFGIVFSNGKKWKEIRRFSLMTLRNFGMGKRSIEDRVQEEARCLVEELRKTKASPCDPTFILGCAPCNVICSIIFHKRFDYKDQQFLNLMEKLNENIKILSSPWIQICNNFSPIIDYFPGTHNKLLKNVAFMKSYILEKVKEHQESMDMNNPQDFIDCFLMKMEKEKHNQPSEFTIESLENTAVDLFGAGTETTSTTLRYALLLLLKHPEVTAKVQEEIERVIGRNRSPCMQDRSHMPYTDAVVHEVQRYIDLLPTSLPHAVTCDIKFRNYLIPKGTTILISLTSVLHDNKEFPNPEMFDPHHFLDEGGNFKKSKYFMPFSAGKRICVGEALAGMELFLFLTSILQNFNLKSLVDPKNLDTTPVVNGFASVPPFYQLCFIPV
# Chain of CYP2C19 (P33261 whole entry): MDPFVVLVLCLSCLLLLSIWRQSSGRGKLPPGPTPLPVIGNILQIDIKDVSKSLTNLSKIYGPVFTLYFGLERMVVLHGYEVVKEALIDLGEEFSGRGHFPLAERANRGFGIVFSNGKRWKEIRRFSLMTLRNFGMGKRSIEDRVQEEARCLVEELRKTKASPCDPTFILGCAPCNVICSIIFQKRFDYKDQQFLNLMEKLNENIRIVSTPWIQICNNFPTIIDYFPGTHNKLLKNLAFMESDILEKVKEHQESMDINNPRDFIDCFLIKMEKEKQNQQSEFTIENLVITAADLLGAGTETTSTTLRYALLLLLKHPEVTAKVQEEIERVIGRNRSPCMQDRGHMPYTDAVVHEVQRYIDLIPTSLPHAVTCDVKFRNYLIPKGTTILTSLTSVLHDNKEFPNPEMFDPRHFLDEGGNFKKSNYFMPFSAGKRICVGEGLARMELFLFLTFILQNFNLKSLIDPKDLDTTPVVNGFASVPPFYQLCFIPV
# T3 sequence (P08684 whole entry): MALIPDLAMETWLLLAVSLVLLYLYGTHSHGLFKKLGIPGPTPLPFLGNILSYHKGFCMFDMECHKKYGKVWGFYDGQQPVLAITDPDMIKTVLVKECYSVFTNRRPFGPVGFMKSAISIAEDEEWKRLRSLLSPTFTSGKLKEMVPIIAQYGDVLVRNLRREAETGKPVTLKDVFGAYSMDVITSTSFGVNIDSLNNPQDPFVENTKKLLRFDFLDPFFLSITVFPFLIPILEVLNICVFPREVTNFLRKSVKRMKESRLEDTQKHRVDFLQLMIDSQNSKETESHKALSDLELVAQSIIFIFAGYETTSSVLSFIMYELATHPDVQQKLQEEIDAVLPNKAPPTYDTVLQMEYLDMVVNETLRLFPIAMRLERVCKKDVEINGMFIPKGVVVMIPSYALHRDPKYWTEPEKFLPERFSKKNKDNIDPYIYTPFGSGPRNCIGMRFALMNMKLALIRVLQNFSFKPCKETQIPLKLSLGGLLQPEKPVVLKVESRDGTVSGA
# Chain of CYP3A5 (P20815 whole entry): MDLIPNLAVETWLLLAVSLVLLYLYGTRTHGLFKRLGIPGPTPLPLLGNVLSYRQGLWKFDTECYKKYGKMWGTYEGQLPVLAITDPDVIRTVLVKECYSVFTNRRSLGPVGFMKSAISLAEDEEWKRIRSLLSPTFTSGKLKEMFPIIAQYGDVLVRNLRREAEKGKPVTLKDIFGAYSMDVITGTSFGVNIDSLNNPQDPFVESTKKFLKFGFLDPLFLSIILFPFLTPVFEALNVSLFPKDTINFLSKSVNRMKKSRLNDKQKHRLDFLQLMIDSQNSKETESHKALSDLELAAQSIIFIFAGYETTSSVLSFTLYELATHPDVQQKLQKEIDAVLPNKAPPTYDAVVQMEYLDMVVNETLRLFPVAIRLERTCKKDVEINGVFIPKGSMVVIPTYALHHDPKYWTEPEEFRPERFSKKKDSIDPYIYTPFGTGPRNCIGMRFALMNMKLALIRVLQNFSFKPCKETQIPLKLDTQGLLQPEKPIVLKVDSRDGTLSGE
# Chain of CYP2E1 (P05181 whole entry): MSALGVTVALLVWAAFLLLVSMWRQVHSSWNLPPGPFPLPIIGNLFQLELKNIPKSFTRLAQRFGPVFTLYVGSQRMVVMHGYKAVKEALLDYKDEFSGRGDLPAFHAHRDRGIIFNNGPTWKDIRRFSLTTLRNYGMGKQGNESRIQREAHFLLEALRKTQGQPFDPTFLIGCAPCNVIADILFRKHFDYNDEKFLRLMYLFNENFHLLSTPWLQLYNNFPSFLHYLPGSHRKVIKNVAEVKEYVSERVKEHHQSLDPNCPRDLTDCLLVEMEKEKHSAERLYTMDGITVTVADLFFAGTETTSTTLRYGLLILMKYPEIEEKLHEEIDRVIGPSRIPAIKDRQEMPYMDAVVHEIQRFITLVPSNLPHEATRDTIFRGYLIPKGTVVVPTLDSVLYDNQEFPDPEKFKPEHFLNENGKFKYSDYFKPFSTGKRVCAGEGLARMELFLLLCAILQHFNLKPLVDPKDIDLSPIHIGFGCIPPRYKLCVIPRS
Ki [1] [nM],inhibition at 10 µM (CYP2C9 [3]) [%],inhibition at 10 µM (CYP3A4 [5]) [%],Ki [11] [nM],Structure (SMILES),other results
> 10000,94,82,,CCCCOC(=O)NS(=O)(=O)c1sc(CC(C)C)cc1-c1ccc(Cn2ccnc2)cc1 [BULOXIBUTID],inhibition at 10 µM (CYP2B6): 40%; inhibition at 10 µM (CYP2C9 [2]): 94%; inhibition at 10 µM (CYP2C19): 67%; inhibition at 10 µM (CYP3A4 [4]): 82%; inhibition at 10 µM (CYP1A2): 63%
> 10000,24,28,3.5,CCCCOC(=O)NS(=O)(=O)c1sc(CC(C)C)cc1-c1ccc(CN2CCCC2=O)cc1,inhibition at 10 µM (CYP2B6): 33%; inhibition at 10 µM (CYP3A5): 25%; inhibition at 10 µM (CYP2E1): 5%; Activity (NG108-15 [6]): inactive; inhibition at 10 µM (CYP2C19): 25%; Activity (NG108-15 [7]): Active; Activity (NG108-15 [8]): Toxic; Activity (NG108-15 [9]): Active; Activity (NG108-15 [10]): Non-toxic
> 10000,,,> 10000,CCCCOC(=O)NS(=O)(=O)c1sc(CC(C)C)cc1-c1ccc(CN2C(=O)CCC2=O)cc1,
12.1,,,,CCCCc1nc(Cl)c(CO)n1Cc1ccc(-c2ccccc2-c2nnn[nH]2)cc1 [LOSARTAN],
> 10000,,,18.8,CCCCOC(=O)NS(=O)(=O)c1sc(CC(C)C)cc1-c1ccc(C(=O)c2cccs2)cc1,
> 10000,,,175,CCCCOC(=O)NS(=O)(=O)c1sc(CC(C)C)cc1-c1ccc(Cc2ccsc2)cc1,
> 10000,,,108,CCCCOC(=O)NS(=O)(=O)c1sc(CC(C)C)cc1-c1ccc(Cn2cnccc2=O)cc1,
> 10000,71,51,16.1,CCCCOC(=O)NS(=O)(=O)c1sc(CC(C)C)cc1-c1ccc(CN2CCC(=O)CC2)cc1,
,,,,CCCCOC(=O)NS(=O)(=O)c1sc(CC(C)C)cc1-c1ccc(Cn2c(CC)nc3c(C)cc(C)nc32)cc1,IC50 [12]: 1.1 nM
> 10000,56,33,9.5,CCCCOC(=O)NS(=O)(=O)c1sc(CC(C)C)cc1-c1ccc(Cn2ccc(C(F)(F)F)n2)cc1,
> 10000,,,280,CCCCOC(=O)NS(=O)(=O)c1sc(CC(C)C)cc1-c1ccc(CN2CCOCC2)cc1,
> 10000,23,16,2.3,CCCCOC(=O)NS(=O)(=O)c1sc(CC(C)C)cc1-c1ccc(Cn2cccn2)cc1,inhibition at 10 µM (CYP2B6): 29%; inhibition at 10 µM (CYP3A5): 20%; inhibition at 10 µM (CYP2C19): 12%
> 10000,,,280,CCCCOC(=O)NS(=O)(=O)c1sc(CC(C)C)cc1-c1ccc(CN2CCSC2)cc1,
> 10000,38,14,2.9,CCCCOC(=O)NS(=O)(=O)c1sc(CC(C)C)cc1-c1ccc(C(=O)c2nccn2C)cc1,inhibition at 10 µM (CYP3A5): 17%; inhibition at 10 µM (CYP2C19): 6%
> 10000,92,16,18.6,CCCCOC(=O)NS(=O)(=O)c1sc(CC(C)C)cc1-c1ccc(C(=O)c2nccs2)cc1,
> 10000,,,,Cc1cc(Cn2cnc3c2C[C@@H](C(=O)O)N(C(=O)C(c2ccccc2)c2ccccc2)C3)ccc1N(C)C,
> 10000,31,71,7.3,CCCCOC(=O)NS(=O)(=O)c1sc(CC(C)C)cc1-c1ccc(Cn2cnc(C(F)(F)F)c2)cc1,
> 10000,75,36,13.8,CCCCOC(=O)NS(=O)(=O)c1sc(CC(C)C)cc1-c1ccc(C(=O)c2ncco2)cc1,
> 10000,38,20,3.6,CCCCOC(=O)NS(=O)(=O)c1sc(CC(C)C)cc1-c1ccc(CN2C(=O)N(C)C(C)(C)C2=O)cc1,
> 10000,86,70,3.2,CCCCOC(=O)NS(=O)(=O)c1sc(CC(C)C)cc1-c1ccc(Cc2nccs2)cc1,
> 10000,40,25,68.6,CCCCOC(=O)NS(=O)(=O)c1sc(CC(C)C)cc1-c1ccc(CN2C(=O)CN(C)C2=O)cc1,
> 10000,,,16,CCCCOC(=O)NS(=O)(=O)c1sc(CC(C)C)cc1-c1ccc(Cn2ncnn2)cc1,
> 10000,83,57,3.9,CCCCOC(=O)NS(=O)(=O)c1sc(CC(C)C)cc1-c1ccc(Cc2ncco2)cc1,
> 10000,,,3.4,CCCCOC(=O)NS(=O)(=O)c1sc(CC(C)C)cc1-c1ccc(C(=O)c2ccnn2C)cc1,
> 10000,24,20,16.5,CCCCOC(=O)NS(=O)(=O)c1sc(CC(C)C)cc1-c1ccc(CN2CCN(C)C2=O)cc1,
> 10000,37,44,17.6,CCCCOC(=O)NS(=O)(=O)c1sc(CC(C)C)cc1-c1ccc(Cn2cnc(C)c2)cc1,
> 10000,,,328,CCCCOC(=O)NS(=O)(=O)c1sc(CC(C)C)cc1-c1ccc(Cc2nnc(C(F)(F)F)o2)cc1,
> 10000,,,49,CCCCOC(=O)NS(=O)(=O)c1sc(CC(C)C)cc1-c1ccc(Cn2cnnn2)cc1,
